Data published in ChEMBL document CHEMBL2086227, “Synthesis and evaluation of anticonvulsant and antidepressant activities of 5-alkoxytetrazolo[1,5-c]thieno[2,3-e]pyrimidine derivatives” (Eur J Med Chem, 2012).
Activity calls are given as the source filed them. The calls are words filed in the database; no cut-off is given here.

What was measured:
[1] = tested on: Mus musculus; test: Anticonvulsant activity in Kunming mouse assessed as protection against maximal electroshock-induced seizure at 30 mg/kg, ip; format: functional, organism-based; design: dose 30 mg/kg
In short: (§1)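 Mice held on a 12-h light/dark cycle at 23 ± 2 °C with free food and water. Compounds were given ip as suspensions in aqueous Tween 80 (3% v/v, 0.9% NaCl) at 0.05 mL/20 g body weight. The maximal electroshock test was scored as number of animals protected over number tested.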

[2] = tested on: Mus musculus; test: Anticonvulsant activity in Kunming mouse assessed as protection against maximal electroshock-induced seizure at 300 mg/kg, ip; format: functional, organism-based; design: dose 300 mg/kg; in short: as §1
[3] = tested on: Mus musculus; test: Antidepressant activity in Kunming mouse assessed as decrease in immobility time at 100 mg/kg, ip measured for last 4 mins of 6 mins test after 30 mins post dose by forced swimming test relative to control; format: functional; design: scale not given: the % may be the effect or the level left; conditions: route intraperitoneal
In short: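 Mice were dosed ip with compounds at 100 mg/kg, suspended in 3% Tween 80 in 0.9% NaCl (0.05 mL/20 g); controls got 3% aqueous Tween 80. After 30 min each mouse was placed in a water-filled cylinder (water depth 10 cm, 23–25 °C) for 6 min. Upright floating with only slight movements was scored as immobility, timed over the last 4 min. Mean ± S.E.M., n = 8.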

[4] = tested on: Mus musculus; test: Anticonvulsant activity in Kunming mouse assessed as protection against maximal electroshock-induced seizure at 100 mg/kg, ip; format: functional, organism-based; design: dose 100 mg/kg; in short: as §1
[5] = tested on: Mus musculus; test: Toxicity in Kunming mouse assessed as increase in locomotor activity at 100 mg/kg, ip administered 60 mins prior to test measured for 3 mins by open-field test; format: organism-based; design: dose 100 mg/kg, route intraperitoneal; conditions: in vivo, 0.05 h
In short: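 Open-field exploratory activity was recorded for 3 min, starting 60 min after ip dosing in 3% Tween 80/0.9% NaCl vehicle. Counts were taken for locomotion (line crossings), rearing (standing on hind legs) and grooming, and compared with a vehicle control group.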

Compound: Nc1ccccc1Oc1nc2ccsc2c2nnnn12
- Activity [1]: inactive
- Activity [2]: Active
- Activity [3]: 22.8%

Compound: Fc1ccc(Oc2nc3ccsc3c3nnnn23)cc1
- Activity [1]: inactive
- Activity [2]: inactive
- Activity [4]: inactive
- Activity [3]: 18.18%

Compound: COc1ccc(Oc2nc3ccsc3c3nnnn23)cc1
- Activity [1]: inactive
- Activity [2]: inactive
- Activity [4]: inactive
- Activity [3]: 46.18%

Compound: Clc1cccc(Oc2nc3ccsc3c3nnnn23)c1
- Activity [1]: inactive
- Activity [2]: inactive
- Activity [4]: inactive
- Activity [3]: 15.42%

Compound: c1cnc2c(Oc3nc4ccsc4c4nnnn34)cccc2c1
- Activity [1]: inactive
- Activity [2]: inactive
- Activity [4]: inactive
- Activity [3]: 23.62%

Compound: Cc1cccc(Oc2nc3ccsc3c3nnnn23)c1
- Activity [1]: inactive
- Activity [2]: inactive
- Activity [4]: inactive
- Activity [3]: 39.04%

Compound: COc1ccccc1Oc1nc2ccsc2c2nnnn12
- Activity [1]: inactive
- Activity [2]: inactive
- Activity [4]: inactive
- Activity [3]: 26.05%

Compound: Fc1cccc(Oc2nc3ccsc3c3nnnn23)c1
- Activity [1]: inactive
- Activity [2]: inactive
- Activity [4]: inactive
- Activity [3]: 25.73%

Compound: c1ccc2c(Oc3nc4ccsc4c4nnnn34)cccc2c1
- Activity [1]: inactive
- Activity [2]: inactive
- Activity [4]: inactive
- Activity [3]: 9.25%

Compound: Clc1ccc(Oc2nc3ccsc3c3nnnn23)c(Cl)c1
- Activity [5]: Non-toxic
- Activity [1]: inactive
- Activity [2]: inactive
- Activity [4]: inactive
- Activity [3]: 51.62%

Compound: c1ccc(Oc2nc3ccsc3c3nnnn23)cc1
- Activity [1]: inactive
- Activity [4]: inactive
- Activity [3]: 26.46%

Compound: CNCCC(Oc1ccc(C(F)(F)F)cc1)c1ccccc1 (stereo not drawn) [FLUOXETINE]
- Activity [3]: 58.09%

Compound: FC(F)(F)c1ccc(Oc2nc3ccsc3c3nnnn23)cc1
- Activity [1]: inactive
- Activity [2]: inactive
- Activity [4]: inactive
- Activity [3]: 25.16%

Compound: Nc1cccc(Oc2nc3ccsc3c3nnnn23)c1
- Activity [1]: inactive
- Activity [4]: inactive
- Activity [3]: 27.59%

Compound: Fc1ccccc1Oc1nc2ccsc2c2nnnn12
- Activity [1]: inactive
- Activity [2]: inactive
- Activity [4]: inactive
- Activity [3]: 9.33%

Compound: Clc1ccccc1Oc1nc2ccsc2c2nnnn12
- Activity [1]: inactive
- Activity [2]: inactive
- Activity [4]: inactive
- Activity [3]: 40.17%

Compound: Cc1ccc(Oc2nc3ccsc3c3nnnn23)cc1
- Activity [1]: inactive
- Activity [2]: inactive
- Activity [4]: inactive
- Activity [3]: 36.6%

Compound: Brc1ccc(Oc2nc3ccsc3c3nnnn23)cc1
- Activity [1]: inactive
- Activity [2]: Active
- Activity [3]: 10.06%

Compound: Clc1ccc(Oc2nc3ccsc3c3nnnn23)cc1
- Activity [1]: inactive
- Activity [2]: inactive
- Activity [4]: inactive
- Activity [3]: 35.63%

Compound: Cc1ccccc1Oc1nc2ccsc2c2nnnn12
- Activity [1]: inactive
- Activity [2]: inactive
- Activity [4]: inactive
- Activity [3]: 36.44%

Compound: COc1cccc(Oc2nc3ccsc3c3nnnn23)c1
- Activity [1]: inactive
- Activity [2]: inactive
- Activity [4]: inactive
- Activity [3]: 37.41%
